In ChEMBL document CHEMBL3580554, “Design, synthesis, and anticonvulsant activity of new hybrid compounds derived from 2-(2,5-dioxopyrrolidin-1-yl)propanamides and 2-(2,5-dioxopyrrolidin-1-yl)butanamides” (J Med Chem, 2015):

Tests used:
Mus musculus [1] = assay: Anticonvulsant activity in Swiss mouse assessed as protection against seizures at 300 mg/kg, ip dosed 0.25 hrs before initiation of maximal electroconvulsions by maximal electroshock test; type: functional
Summary of the method: (§1)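 Mice were dosed i.p. at a fixed 300 or 100 mg/kg (6 Hz: 100 mg/kg only). Protection was then scored against MES, sc PTZ or 6 Hz seizures at pretreatment times of 0.25, 0.5, 1 and 2 h. Groups were four mice, scored as number protected / number tested. This also gives the time course and time of peak effect.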

Mus musculus [2] = assay: Anticonvulsant activity in Swiss mouse assessed as protection against seizures at 100 mg/kg, ip dosed 1 hr before initiation of maximal electroconvulsions by maximal electroshock test; type: functional; summary of the method: as §1
Mus musculus [3] = assay: Anticonvulsant activity in Swiss mouse assessed as protection against seizures at 300 mg/kg, ip dosed 0.5 hrs before initiation of maximal electroconvulsions by maximal electroshock test; type: functional; summary of the method: as §1
Mus musculus [4] = assay: Anticonvulsant activity in Swiss mouse assessed as protection against seizures at 300 mg/kg, ip dosed 2 hrs before initiation of maximal electroconvulsions by maximal electroshock test; type: functional; summary of the method: as §1
Mus musculus [5] = assay: Anticonvulsant activity in Swiss mouse assessed as protection against seizures at 100 mg/kg, ip dosed 0.5 hrs before initiation of maximal electroconvulsions by maximal electroshock test; type: functional; summary of the method: as §1
Mus musculus [6] = assay: Anticonvulsant activity in ip dosed Swiss mouse assessed as protection against seizures measured at 0.25 hrs of time to peak effect by maximal electroshock test; type: functional
Summary of the method: (§2)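 Median effective doses (ED50, mg/kg) were determined i.p. in mice at the time of peak effect in the MES, sc PTZ or 6 Hz tests. Only compounds giving at least 50% protection at 100 mg/kg in that test were taken forward.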

Mus musculus [7] = assay: Anticonvulsant activity in Swiss mouse assessed as protection against seizures at 300 mg/kg, ip dosed 1 hr before initiation of maximal electroconvulsions by maximal electroshock test; type: functional; summary of the method: as §1
Mus musculus [8] = assay: Anticonvulsant activity in Swiss mouse assessed as protection against seizures at 100 mg/kg, ip dosed 2 hrs before initiation of maximal electroconvulsions by maximal electroshock test; type: functional; summary of the method: as §1
Mus musculus [9] = assay: Anticonvulsant activity in Swiss mouse assessed as protection against seizures at 100 mg/kg, ip dosed 0.25 hrs before initiation of maximal electroconvulsions by maximal electroshock test; type: functional; summary of the method: as §1
Mus musculus [10] = assay: Protective index, ratio of neurotoxic TD50 in Swiss mouse by Chimney test to anticonvulsant ED50 in Swiss mouse measured at 0.25 hrs of time to peak effect by subcutaneous pentylenetetrazole seizure test; type: functional
Summary of the method: (§3)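 Protective index was calculated as TD50 (chimney test, mouse, i.p.) divided by ED50 from the matching MES, sc PTZ or 6 Hz test, both taken at the time of peak effect.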

Mus musculus [11] = assay: Anticonvulsant activity in Swiss mouse model of 6 Hz psychomotor seizure mode assessed as protection against seizures at 100 mg/kg, ip dosed 0.25 hrs before 6 Hz electrical stimulation by 6 Hz test; type: functional; summary of the method: as §1
Mus musculus [12] = assay: Anticonvulsant activity in Swiss mouse model of 6 Hz psychomotor seizure mode assessed as protection against seizures at 100 mg/kg, ip dosed 0.5 hrs before 6 Hz electrical stimulation by 6 Hz test; type: functional; summary of the method: as §1
Mus musculus [13] = assay: Anticonvulsant activity in Swiss mouse model of 6 Hz psychomotor seizure mode assessed as protection against seizures at 100 mg/kg, ip dosed 1 hr before 6 Hz electrical stimulation by 6 Hz test; type: functional; summary of the method: as §1
[14] = Toxicity in ip dosed Swiss mouse assessed as induction of motor performance impairment measured within 60 seconds measured at 0.25 hrs of time to peak effect by Chimney test; type: organism-based; conditions: in vivo
Summary of the method: (§4)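 Neurotoxicity was measured i.p. in mice by the chimney test for motor impairment. It was given as the median neurotoxic dose (TD50, mg/kg) at the time of peak effect.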

Mus musculus [15] = assay: Anticonvulsant activity in Swiss mouse assessed as protection against seizures at 300 mg/kg, ip dosed 1 hr before pentylenetetrazole challenge by subcutaneous pentylenetetrazole seizure test; type: functional; summary of the method: as §1
Mus musculus [16] = assay: Anticonvulsant activity in ip dosed Swiss mouse assessed as protection against seizures measured at 0.25 hrs of time to peak effect by 6 Hz test by 6 Hz psychomotor seizure test; type: functional; summary of the method: as §2
Mus musculus [17] = assay: Anticonvulsant activity in Swiss mouse assessed as protection against seizures at 300 mg/kg, ip dosed 2 hrs before pentylenetetrazole challenge by subcutaneous pentylenetetrazole seizure test; type: functional; summary of the method: as §1
Mus musculus [18] = organism: Mus musculus; assay: Protective index, ratio of neurotoxic TD50 in Swiss mouse by Chimney test to anticonvulsant ED50 in Swiss mouse measured at 0.25 hrs of time to peak effect by maximal electroshock test; summary of the method: as §3
Mus musculus [19] = assay: Anticonvulsant activity in ip dosed Swiss mouse assessed as protection against seizures measured at 0.25 hrs of time to peak effect by subcutaneous pentylenetetrazole seizure test; type: functional; summary of the method: as §2
Mus musculus [20] = assay: Anticonvulsant activity in Swiss mouse assessed as protection against seizures at 100 mg/kg, ip dosed 0.25 hrs before pentylenetetrazole challenge by subcutaneous pentylenetetrazole seizure test; type: functional; summary of the method: as §1
Mus musculus [21] = organism: Mus musculus; assay: Protective index, ratio of neurotoxic TD50 in Swiss mouse by Chimney test to anticonvulsant ED50 in Swiss mouse measured at 0.25 hrs of time to peak effect by 6 Hz test by 6 Hz psychomotor seizure test; type: functional; summary of the method: as §3
Mus musculus [22] = assay: Anticonvulsant activity in Swiss mouse assessed as protection against seizures at 300 mg/kg, ip dosed 0.5 hrs before pentylenetetrazole challenge by subcutaneous pentylenetetrazole seizure test; type: functional; summary of the method: as §1
Mus musculus [23] = assay: Anticonvulsant activity in Swiss mouse assessed as protection against seizures at 100 mg/kg, ip dosed 2 hrs before pentylenetetrazole challenge by subcutaneous pentylenetetrazole seizure test; type: functional; summary of the method: as §1
Mus musculus [24] = assay: Anticonvulsant activity in Swiss mouse model of 6 Hz psychomotor seizure mode assessed as protection against seizures at 100 mg/kg, ip dosed 2 hrs before 6 Hz electrical stimulation by 6 Hz test; type: functional; summary of the method: as §1
Mus musculus [25] = assay: Anticonvulsant activity in Swiss mouse assessed as protection against seizures at 100 mg/kg, ip dosed 1 hr before pentylenetetrazole challenge by subcutaneous pentylenetetrazole seizure test; type: functional; summary of the method: as §1
Mus musculus [26] = assay: Anticonvulsant activity in Swiss mouse assessed as protection against seizures at 300 mg/kg, ip dosed 0.25 hrs before pentylenetetrazole challenge by subcutaneous pentylenetetrazole seizure test; type: functional; summary of the method: as §1
Mus musculus [27] = assay: Anticonvulsant activity in Swiss mouse assessed as protection against seizures at 100 mg/kg, ip dosed 0.5 hrs before pentylenetetrazole challenge by subcutaneous pentylenetetrazole seizure test; type: functional; summary of the method: as §1
Mus musculus [28] = assay: Anticonvulsant activity in ip dosed Swiss mouse assessed as protection against seizures measured at 0.5 hrs of time to peak effect by maximal electroshock test; type: functional; summary of the method: as §2
Mus musculus [29] = organism: Mus musculus; assay: Protective index, ratio of neurotoxic TD50 in Swiss mouse by Chimney test to anticonvulsant ED50 in Swiss mouse measured at 0.5 hrs of time to peak effect by maximal electroshock test; summary of the method: as §3
Mus musculus [30] = assay: Anticonvulsant activity in ip dosed Swiss mouse assessed as protection against seizures measured at 0.5 hrs of time to peak effect by 6 Hz test by 6 Hz psychomotor seizure test; type: functional; summary of the method: as §2
Mus musculus [31] = organism: Mus musculus; assay: Protective index, ratio of neurotoxic TD50 in Swiss mouse by Chimney test to anticonvulsant ED50 in Swiss mouse measured at 0.5 hrs of time to peak effect by 6 Hz test by 6 Hz psychomotor seizure test; type: functional; summary of the method: as §3
Mus musculus [32] = assay: Anticonvulsant activity in ip dosed Swiss mouse assessed as protection against seizures measured at 0.5 hrs of time to peak effect by subcutaneous pentylenetetrazole seizure test; type: functional; summary of the method: as §2
[33] = Toxicity in ip dosed Swiss mouse assessed as induction of motor performance impairment measured within 60 seconds measured at 0.5 hrs of time to peak effect by Chimney test; type: organism-based; conditions: in vivo; summary of the method: as §4

SMILES	Activity (Mus musculus [1]) [%]	Activity (Mus musculus [2]) [%]	Activity (Mus musculus [3]) [%]	Activity (Mus musculus [4]) [%]	Activity (Mus musculus [5]) [%]	ED50 (Mus musculus [6]) [mg/kg]	Activity (Mus musculus [7]) [%]	Activity (Mus musculus [8]) [%]	Activity (Mus musculus [9]) [%]	further results
CC(C(=O)N1CCN(c2ccccc2F)CC1)N1C(=O)CCC1=O (racemic)	100	0	50	25	0	151	50	0	75	–
CC(C(=O)N1CCN(c2cccc(F)c2)CC1)N1C(=O)CCC1=O (racemic)	100	0	50	100	0	137	75	0	75	–
CC(C(=O)N1CCN(c2ccc(F)cc2)CC1)N1C(=O)CCC1=O (racemic)	100	0	50	50	0	130	25	0	75	–
CC(C(=O)N1CCN(c2ccccc2C(F)(F)F)CC1)N1C(=O)CCC1=O (racemic)	100	25	100	75	25	75.5	75	0	100	Ratio TD50/ED50 (Mus musculus [10]): 1.71; Activity (Mus musculus [11]): 100%; Activity (Mus musculus [12]): 25%; Activity (Mus musculus [13]): 0%; TD50 at 0.25 h [14]: 149 mg/kg; Activity (Mus musculus [15]): 75%; ED50 (Mus musculus [16]): 74.2 mg/kg; Activity (Mus musculus [17]): 50%; Ratio TD50/ED50 (Mus musculus [18]): 1.97; ED50 (Mus musculus [19]): 87.1 mg/kg; Activity (Mus musculus [20]): 100%; Ratio TD50/ED50 (Mus musculus [21]): 2.01; Activity (Mus musculus [22]): 100%; Activity (Mus musculus [23]): 0%; Activity (Mus musculus [24]): 0%; Activity (Mus musculus [25]): 25%; Activity (Mus musculus [26]): 100%; Activity (Mus musculus [27]): 75%
CCC(C(=O)N1CCN(c2ccccc2)CC1)N1C(=O)CCC1=O (racemic)	75	0	75	25	25	149	75	0	25	–
CCC(C(=O)N1CCN(c2cccc(Cl)c2)CC1)N1C(=O)CCC1=O (racemic)	75	0	50	25	50	–	100	0	50	ED50 (Mus musculus [28]): 138 mg/kg
CCC1(C)CC(=O)NC1=O (centres undefined) [ETHOSUXIMIDE]	–	–	–	–	–	> 500	–	–	–	Ratio TD50/ED50 (Mus musculus [10]): 4.89; TD50 at 0.25 h [14]: 722 mg/kg; ED50 (Mus musculus [16]): > 200 mg/kg; ED50 (Mus musculus [19]): 148 mg/kg
COC[C@@H](NC(C)=O)C(=O)NCc1ccccc1 [LACOSAMIDE]	–	–	–	–	–	–	–	–	–	ED50 (Mus musculus [28]): 9.4 mg/kg; Ratio TD50/ED50 (Mus musculus [29]): 3.6; ED50 (Mus musculus [30]): 6.4 mg/kg; Ratio TD50/ED50 (Mus musculus [31]): 5.26; ED50 (Mus musculus [32]): > 500 mg/kg; TD50 at 0.5 h [33]: 33.7 mg/kg
CCCC(CCC)C(=O)O [VALPROIC ACID]	–	–	–	–	–	–	–	–	–	ED50 (Mus musculus [30]): 130 mg/kg
